Screening results (PubChem)
Hits are enriched below; roughly 2.2% of the tested compounds scored in any of these assays.
FN deposition inh: fibronectin deposition inhibition; AH1F fibroblasts, Alexa488-fibronectin deposition fluorescence, overnight; inhibition, % at 12.6 µM; 350,000 tested, 0.086% active;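 active = mean inhibition across replicates of 30% or more, regardless of how many single replicates reach that level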;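 also: positive control wells lacked labelled fibronectin entirely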
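Material: AH1F fibroblast monolayer depositing Alexa488-labelled fibronectin into matrix / Amount: 10000 AH1F cells per well / Signal: fluorescence 485/525 nm / Medium: DMEM, 2% serum / Compound: single dose, pinned / Incubation: 1 h cell adhesion before compound, then overnight fibronectin incubation / Reagent: Alexa488-FN, 24 nM final / Read-out: inhibition of fibronectin deposition signal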
HIV Env fusion: inhibitors of HIV Env-mediated cell fusion; HeLa-JRFL Env/CEM21 cell fusion, luciferase; inhibition, % at 12.3 µM; AID 651610; 360,000 tested, 1.1% active;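 active = mean replicate inhibition score of at least 50 and every replicate individually at or above 50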;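 also: 0% = plate neutral controls and 100% = maraviroc near 300 nM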
ERp5 block: inhibitors of human ERp5; inhibition, % at 9.99 µM; 350,000 tested, 0.05% active; AID 651711; Q15084; ERp5 insulin aggregation, absorbance 650 nm, 90 min;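 active = mean replicate inhibition above about 25%, with every replicate also reaching it, limit read from the data, passing the limit was not always enough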
PvdQ acylase: P. aeruginosa PvdQ acylase inhibition. purified PvdQ acylase, fluorescence plate reader. inhibition, % at 10 µM. 340,000 tested, 0.063% active. AID 488965; in the data active = inhibition above about 30%, passing the limit was not always enough;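 also: 0% = vehicle neutral wells and 100% = reference inhibitor wells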
rRNA inh HTS: inhibitors of bacterial rRNA selective over humanized ribosomes. E. coli WT GFP vs humanized-ribosome RFP mutants, fluorescence, 24 h; active compounds read low; DMSO median 0, no signal -100. GFP signal change (wild-type ribosome), % (no concentration beside the values). 350,000 tested, 1.6% active;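 active = significant combined selectivity score with lowered wild-type GFP, culture density cut under 30%, mutant RFP and density less affected; inactive = any of these conditions unmet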
PDI inh: PDI (human) enzyme inhibition | P07237 | inhibition, % at 10 µM | 350,000 tested, 0.052% active | AID 588391 | PDI insulin aggregation turbidity, A650, 90 min;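 active = mean inhibition across replicates of 30% or more, whatever share of single replicates reach that level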
Target sequence (P07237 whole entry, looked up): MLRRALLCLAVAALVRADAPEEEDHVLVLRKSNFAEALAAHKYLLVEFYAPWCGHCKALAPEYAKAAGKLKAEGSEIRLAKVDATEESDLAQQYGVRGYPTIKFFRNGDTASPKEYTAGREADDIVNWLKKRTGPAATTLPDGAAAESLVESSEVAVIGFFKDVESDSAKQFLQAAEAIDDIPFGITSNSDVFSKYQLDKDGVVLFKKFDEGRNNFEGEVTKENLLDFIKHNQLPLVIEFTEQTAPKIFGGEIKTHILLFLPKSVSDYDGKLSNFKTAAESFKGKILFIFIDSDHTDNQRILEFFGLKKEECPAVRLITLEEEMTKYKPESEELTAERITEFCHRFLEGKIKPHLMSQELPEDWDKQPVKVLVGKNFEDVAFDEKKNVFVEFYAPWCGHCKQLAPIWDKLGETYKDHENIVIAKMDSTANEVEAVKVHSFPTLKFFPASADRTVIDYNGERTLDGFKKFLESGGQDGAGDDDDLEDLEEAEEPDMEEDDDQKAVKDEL
An asterisk follows results filed as active; [ ] = another dose, or the depositor's remark.

Results for Cc1ccc(/C=N/N2CCN(Cc3ccc(C)cc3)CC2)cc1 ?
FN deposition inh: 7; HIV Env fusion: 8; ERp5 block: -2; PvdQ acylase: 2; rRNA inh HTS: 16; PDI inh: 8

Results for C[C@H](O)C#Cc1ccc2c(c1)O[C@@H](CN(C)C(=O)C1CCC1)[C@@H](C)CN([C@@H](C)CO)S2(=O)=O ?
HIV Env fusion: -31[16.7 µM]; ERp5 block: 1; rRNA inh HTS: 7

What do the screens show for `Cc1cc(Br)cn2c(Cc3cccc(F)c3)c(-c3ccc(Cl)cc3)nc12`?
FN deposition inh: 3; HIV Env fusion: -10; ERp5 block: 1; rRNA inh HTS: -32*

Results for O=C(CCCC(=O)c1ccc(O)cc1)c1ccc(O)cc1 ?
FN deposition inh: 0; HIV Env fusion: 4; ERp5 block: 2; PvdQ acylase: -10; rRNA inh HTS: -19; PDI inh: 4

What do the screens show for `O=C(C[C@@H]1C[C@@H]2c3cc(NC(=O)CC4CC4)ccc3O[C@@H]2[C@H](CO)O1)NCc1ccc2c(c1)OCO2`?
FN deposition inh: 0; HIV Env fusion: -3[16.7 µM]; ERp5 block: 1; rRNA inh HTS: 0

How did COC(=O)c1[nH]c2cc(OC)c(OC)cc2c1/C=N/Nc1ccccc1 do in these assays?
FN deposition inh: -1; HIV Env fusion: -15; ERp5 block: -2; PvdQ acylase: -15; rRNA inh HTS: -19*; PDI inh: 1

How did C/C=C/c1ccc2c(c1)O[C@H](CN(C)C(=O)C1CC1)[C@H](C)CN([C@H](C)CO)S2(=O)=O do in these assays?
FN deposition inh: -4; HIV Env fusion: 11[16.7 µM]; rRNA inh HTS: -1

How did COc1ccc(CNc2nc(SCC(=O)NCc3ccco3)nc3ccccc23)cc1 do in these assays?
ERp5 block: 3; PvdQ acylase: -21; rRNA inh HTS: -31*; PDI inh: -4

What do the screens show for `CC1=CC2=NC(=O)/C(=C\c3cccn3CCOc3ccc(C)c(C)c3)C(=N)N2O1`?
FN deposition inh: 2; HIV Env fusion: -14; PvdQ acylase: 0; PDI inh: -6

Results for O=C(c1cccc(F)c1)N1C[C@@H]2[C@H](c3ccccc31)[C@@H](CO)N2C(=O)c1ccc(F)cc1 ?
ERp5 block: 4; rRNA inh HTS: -1

What do the screens show for `CN(CCOc1ccc(-c2ccn(S(=O)(=O)c3ccc(Cl)cc3)n2)cc1)c1ccccn1`?
FN deposition inh: -6; HIV Env fusion: 60*; PvdQ acylase: -6; PDI inh: 5

What do the screens show for `CCCNC(=O)Nc1ccc2c(c1)C(=O)N(C)[C@@H]1CC[C@H](CC(=O)NC)O[C@@H]1CO2`?
FN deposition inh: -12; HIV Env fusion: -9[16.7 µM]; rRNA inh HTS: 2

What do the screens show for `CCC(=O)N1CC(=O)N2[C@@H](CO)[C@H](c3ccc(C#Cc4cccc(OC)c4)cc3)[C@@H]2C1`?
ERp5 block: -3; rRNA inh HTS: -1

What do the screens show for `C[C@H](CO)N1C[C@H](C)[C@H](CN(C)Cc2ccccc2)OCCCC[C@H](C)Oc2ccc(NC(=O)Nc3ccc4c(c3)OCO4)cc2C1=O`?
FN deposition inh: -3; HIV Env fusion: 58*[16.7 µM]; ERp5 block: -9; rRNA inh HTS: -10

What do the screens show for `COc1ccc(Cl)cc1C(Nc1cccnc1)c1ccc2cccnc2c1O` (configuration not stated)?
FN deposition inh: -1; HIV Env fusion: -26; ERp5 block: 0; PvdQ acylase: -7; rRNA inh HTS: -23*; PDI inh: 13

How did CCOc1ccc(OCC)c(NC(=O)CSc2nc3c(c(=O)n(C)c(=O)n3C)n2C(C)C)c1 do in these assays?
ERp5 block: 5; PvdQ acylase: -4; rRNA inh HTS: -27*; PDI inh: 7

How did CC(Nc1nc(-c2ccc(F)cc2)cs1)c1nc2cc(Cl)c(N3CCCCC3)cc2n1CCCO (configuration not stated) do in these assays?
FN deposition inh: 2; HIV Env fusion: 78*; ERp5 block: -7; PvdQ acylase: -1; rRNA inh HTS: -2; PDI inh: -3

Results for CN1C(=O)c2cc(NC(=O)c3cscn3)ccc2OC[C@@H]2O[C@H](CC(=O)NCc3ccc(Cl)c(Cl)c3)CC[C@H]21 ?
FN deposition inh: 4; HIV Env fusion: 58*[16.7 µM]; ERp5 block: 1; rRNA inh HTS: -9

How did O=C(Nc1ccc(Br)cc1Br)C1CC(=O)N(Cc2ccccc2)C1 (configuration not stated) do in these assays?
FN deposition inh: 2; HIV Env fusion: 10; ERp5 block: -1; PvdQ acylase: 5; rRNA inh HTS: -34*; PDI inh: 0

Results for COc1ccc(NS(=O)(=O)c2cc(NC(=O)c3ccc(=O)[nH]n3)ccc2N2CCOCC2)cc1 ?
FN deposition inh: 6; HIV Env fusion: -19; ERp5 block: -6; PvdQ acylase: -14; rRNA inh HTS: -27*; PDI inh: 0

Results for C[C@@H]1CN([C@@H](C)CO)C(=O)c2cc(C#C[C@@H](C)O)cnc2O[C@@H]1CN(C)C(=O)Cc1ccncc1 ?
FN deposition inh: -14; HIV Env fusion: -10[16.7 µM]; ERp5 block: 1; rRNA inh HTS: 9

What do the screens show for `O=C(CN(Cc1ccccc1)S(=O)(=O)c1ccc(F)cc1)NCCC1=CCCCC1`?
FN deposition inh: -4; HIV Env fusion: 109*; PvdQ acylase: -9; PDI inh: 16

What do the screens show for `O=S(=O)(c1ccccc1)N1CCC(O)(CSc2ccc(Cl)cc2)CC1`?
HIV Env fusion: 61*; PvdQ acylase: 6; PDI inh: -6

What do the screens show for `NS(=O)(=O)c1cc(C(=O)OCC(=O)Nc2ccc(Cl)cc2[N+](=O)[O-])ccc1Cl`?
FN deposition inh: -16; HIV Env fusion: 18; ERp5 block: -6; PvdQ acylase: 2; rRNA inh HTS: 11; PDI inh: 12

What do the screens show for `O=[N+]([O-])c1ccccc1Nc1c2ccccc2nc2ccccc12`?
FN deposition inh: 13; HIV Env fusion: 62*; ERp5 block: 3; PvdQ acylase: 1; rRNA inh HTS: 10; PDI inh: -49

What do the screens show for `CCCCOC(=O)n1c(=O)oc2cc(S(=O)(=O)N3CCCCC3)ccc21`?
FN deposition inh: -2; HIV Env fusion: 56*; PvdQ acylase: -11; PDI inh: -2

How did O=C(Cc1ccncc1)NCC[C@H]1CC[C@@H](NC(=O)C2CC2)[C@@H](CO)O1 do in these assays?
FN deposition inh: -7; HIV Env fusion: -7[16.7 µM]; ERp5 block: -4; rRNA inh HTS: 4

What do the screens show for `CCOc1ccc(-n2c(=S)sc3c(=O)[nH]c(SCC(=O)C(C)(C)C)nc32)cc1`?
FN deposition inh: -5; HIV Env fusion: 23; ERp5 block: -2; PvdQ acylase: 7; rRNA inh HTS: -29*; PDI inh: 3
